This note sets out measurements from ChEMBL document CHEMBL4364345, “Synthesis and evaluation of 1,3,4-oxadiazole derivatives for development as broad-spectrum antibiotics” (Bioorg Med Chem, 2019).

Assay [1] deals with Enterococcus faecium. The assay is described as follows: Antimicrobial activity against Enterococcus faecium AUS0004 at 10 ug/disk incubated for 20 +/- 4 hrs by agar disk diffusion method. The class given is functional. The following applies: read-out: DIZ. (In general: In agar diffusion tests the substance spreads into inoculated agar from a disc or well.)
Assay [2] has as its system Listeria monocytogenes. The experiment in a line: Antimicrobial activity against Listeria monocytogenes clinical isolate at 30 ug/disk incubated for 20 +/- 4 hrs by agar disk diffusion method. Particulars: read-out: DIZ. The assay is classed as functional.
In assay [3] the test system is Enterococcus faecalis. The assay is described as follows: Antimicrobial activity against Enterococcus faecalis ATCC 29212 at 30 ug/disk incubated for 20 +/- 4 hrs by agar disk diffusion method. The class given is functional, organism-based.
In assay [4] the test system is Enterococcus faecium. The assay is described as follows: Antimicrobial activity against Enterococcus faecium AUS0004 at 30 ug/disk incubated for 20 +/- 4 hrs by agar disk diffusion method. The assay is classed as functional, organism-based.
The test system of assay [5] is Listeria monocytogenes. The experiment in a line: Antimicrobial activity against Listeria monocytogenes clinical isolate at 5 ug/disk incubated for 20 +/- 4 hrs by agar disk diffusion method. The assay is classed as functional. The following applies: read-out: DIZ.
Assay [6] relates to Listeria monocytogenes. The assay is described as follows: Antimicrobial activity against Listeria monocytogenes clinical isolate at 200 ug/disk incubated for 20 +/- 4 hrs by agar disk diffusion method. The assay is classed as functional. Particulars: read-out: DIZ.
The subject of assay [7] is Enterococcus faecium. The assay is described as follows: Antimicrobial activity against Enterococcus faecium AUS0004 at 2 ug/disk incubated for 20 +/- 4 hrs by agar disk diffusion method. The class given is functional. The following applies: read-out: DIZ.
In assay [8] the test system is Enterococcus faecalis. The assay is described as follows: Antimicrobial activity against Enterococcus faecalis ATCC 29212 at 15 ug/disk incubated for 20 +/- 4 hrs by agar disk diffusion method. The assay is classed as functional. Particulars: read-out: DIZ.
The test system of assay [9] is Enterococcus faecium. The assay is described as follows: Antimicrobial activity against Enterococcus faecium AUS0004 at 15 ug/disk incubated for 20 +/- 4 hrs by agar disk diffusion method. The class given is functional. Particulars: read-out: DIZ.
For assay [10], the system named is Streptococcus pyogenes. The assay is described as follows: Antimicrobial activity against Streptococcus pyogenes clinical isolate at 50 ug/disk incubated for 20 +/- 4 hrs by agar disk diffusion method. The assay is classed as functional. The following applies: read-out: DIZ. The essentials:
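Plates of MH + 5% horse blood were swabbed with a 0.5 McFarland inoculum and received discs with 50 μg compound (from 5 g/L in DMSO) plus a 10 μL DMSO control disc. Incubation at 35 ± 2 °C aerobically with 5% CO2 for 20 ± 4 h, then zone diameters measured.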

Assay [11] deals with Acinetobacter baumannii. The experiment in a line: Antimicrobial activity against Acinetobacter baumannii clinical isolate at 50 ug/disk incubated for 20 +/- 4 hrs by agar disk diffusion method. The assay is classed as functional. The following applies: read-out: DIZ. The essentials:
(§1)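 Agar disk diffusion on Mueller-Hinton agar swab-seeded from a 0.5 McFarland inoculum (about 10^8 CFU/ml). Cellulose discs got 50 μg compound (10 μl of 5 g/L in DMSO); a 10 μL DMSO disc was the control. Incubated aerobically at 35 ± 2 °C for 20 ± 4 h, then growth-inhibition diameters measured.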

Assay [12] relates to Staphylococcus aureus. The experiment in a line: Antimicrobial activity against Staphylococcus aureus ATCC 29213 at 50 ug/disk incubated for 20 +/- 4 hrs by agar disk diffusion method. The class given is functional. The following applies: read-out: DIZ. In outline: as §1
Assay [13] deals with Enterococcus faecium. The experiment in a line: Antimicrobial activity against Enterococcus faecium HM1070 at 50 ug/disk incubated for 20 +/- 4 hrs by agar disk diffusion method. The class given is functional. Particulars: read-out: DIZ. In outline:
as §1

The subject of assay [14] is Pseudomonas aeruginosa. The assay is described as follows: Antimicrobial activity against Pseudomonas aeruginosa clinical isolate at 50 ug/disk incubated for 20 +/- 4 hrs by agar disk diffusion method. Particulars: read-out: DIZ. The assay is classed as functional. In outline:
as §1

Assay [15] concerns Bacteroides fragilis. The experiment in a line: Antimicrobial activity against Bacteroides fragilis ATCC 25285 at 50 ug/disk incubated for 20 +/- 4 hrs by agar disk diffusion method. The class given is functional. The following applies: read-out: DIZ. In outline: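 Anaerobic disk diffusion: MH agar + 5% horse blood seeded from a 0.5 McFarland swab, with discs of 50 μg compound (10 μl of 5 g/L DMSO solution) and a DMSO control disc. Kept at 35 ± 2 °C under anaerobic conditions for 20 ± 4 h; inhibition diameters recorded.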

In assay [16] the test system is Clostridium perfringens. The assay is described as follows: Antimicrobial activity against Clostridium perfringens clinical isolate at 50 ug/disk incubated for 20 +/- 4 hrs by agar disk diffusion method. The assay is classed as functional. Particulars: read-out: DIZ. In outline:
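Agar disk diffusion on MH agar with 5% horse blood (MHF), surface-seeded by swab from a 0.5 McFarland inoculum (about 10^8 CFU/ml). Cellulose discs received 10 μl of a 5 g/L DMSO solution (50 μg). A DMSO-only disc served as control. Anaerobic incubation at 35 ± 2 °C for 20 ± 4 h; growth-inhibition diameter measured in mm.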

In assay [17] the test system is Listeria monocytogenes. The experiment in a line: Antimicrobial activity against Listeria monocytogenes clinical isolate at 50 ug/disk incubated for 20 +/- 4 hrs by agar disk diffusion method. The assay is classed as functional. Particulars: read-out: DIZ. In outline:
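Disk diffusion on MH agar with 5% horse blood, seeded by swab from a 0.5 McFarland suspension. Discs held 50 μg compound from a 5 g/L DMSO solution, with a DMSO-only control disc. Aerobic incubation at 35 ± 2 °C for 20 ± 4 h; inhibition zone diameter read.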

Assay [18] relates to Bacillus subtilis. The experiment in a line: Antimicrobial activity against Bacillus subtilis clinical isolate at 50 ug/disk incubated for 20 +/- 4 hrs by agar disk diffusion method. The assay is classed as functional. Particulars: read-out: DIZ. In outline: as §1
In assay [19] the test system is Kocuria rhizophila. The experiment in a line: Antimicrobial activity against Kocuria rhizophila clinical isolate at 50 ug/disk incubated for 20 +/- 4 hrs by agar disk diffusion method. The assay is classed as functional. Particulars: read-out: DIZ. The essentials:
as §1

Assay [20] deals with Escherichia coli. The experiment in a line: Antimicrobial activity against Escherichia coli ATCC 25922 at 50 ug/disk incubated for 20 +/- 4 hrs by agar disk diffusion method. The class given is functional. The following applies: read-out: DIZ. The essentials: as §1
The test system of assay [21] is Escherichia coli. The experiment in a line: Antimicrobial activity against Escherichia coli clinical isolate at 50 ug/disk incubated for 20 +/- 4 hrs by agar disk diffusion method. The class given is functional. The following applies: read-out: DIZ. In outline:
as §1

Assay [22] relates to Klebsiella pneumoniae. The assay is described as follows: Antimicrobial activity against Klebsiella pneumoniae clinical isolate at 50 ug/disk incubated for 20 +/- 4 hrs by agar disk diffusion method. The class given is functional. Particulars: read-out: DIZ. In outline: as §1
Assay [23] relates to Enterococcus faecalis. The experiment in a line: Antimicrobial activity against Enterococcus faecalis ATCC 29212 at 50 ug/disk incubated for 20 +/- 4 hrs by agar disk diffusion method. Particulars: read-out: DIZ. The class given is functional. The essentials: as §1
Assay [24] relates to Enterobacter cloacae. The experiment in a line: Antimicrobial activity against Enterobacter cloacae clinical isolate at 50 ug/disk incubated for 20 +/- 4 hrs by agar disk diffusion method. The class given is functional. Particulars: read-out: DIZ. In outline:
as §1

The test system of assay [25] is Enterococcus faecium. The assay is described as follows: Antimicrobial activity against Enterococcus faecium AUS0004 at 50 ug/disk incubated for 20 +/- 4 hrs by agar disk diffusion method. The assay is classed as functional. Particulars: read-out: DIZ. In outline:
as §1

In assay [26] the test system is Enterococcus faecium. The assay is described as follows: Antimicrobial activity against Enterococcus faecium AUS0004 at 5 ug/disk incubated for 20 +/- 4 hrs by agar disk diffusion method. The class given is functional. The following applies: read-out: DIZ.
Assay [27] concerns Enterococcus faecalis. The experiment in a line: Antimicrobial activity against Enterococcus faecalis ATCC 29212 at 5 ug/disk incubated for 20 +/- 4 hrs by agar disk diffusion method. The assay is classed as functional. The following applies: read-out: DIZ.
Assay [28] has as its system Enterococcus faecalis. The assay is described as follows: Antimicrobial activity against Enterococcus faecalis ATCC 29212 at 300 ug/disk incubated for 20 +/- 4 hrs by agar disk diffusion method. The class given is functional. Particulars: read-out: DIZ.
For assay [29], the system named is Enterococcus faecium. The assay is described as follows: Antimicrobial activity against Enterococcus faecium AUS0004 at 300 ug/disk incubated for 20 +/- 4 hrs by agar disk diffusion method. The assay is classed as functional. The following applies: read-out: DIZ.

`C[C@@H](O)[C@H]1C(=O)N2C(C(=O)O)=C(SCCNC=N)C[C@H]12` [IMIPENEM ANHYDROUS]: in [1], the zone of inhibition at 10 µg/disc worked out at 6 mm.
On to `CO[C@@]1(NC(=O)[C@H](C(=O)O)c2ccc(O)cc2)C(=O)N2C(C(=O)O)=C(CSc3nnnn3C)CO[C@@H]21`, for which the zone of inhibition at 30 µg/disc in assay [2] came to 15 mm.
Regarding GENTAMICIN, the inhibition zone (IZ) stood at 14 mm in assay [3] and 17 mm in assay [4].
Regarding `CC1COc2c(N3CCN(C)CC3)c(F)cc3c(=O)c(C(=O)O)cn1c23` (centres undefined) [OFLOXACIN], the zone of inhibition at 5 µg/disc in assay [5] is 21 mm.
On to `C[C@@H]1O[C@@H]1P(=O)(O)O` [FOSFOMYCIN], for which the zone of inhibition at 200 µg/disc in assay [6] came out at 6 mm.
As to `CC1(C)S[C@@H]2[C@H](NC(=O)[C@H](N)c3ccccc3)C(=O)N2[C@H]1C(=O)O` [AMPICILLIN], in assay [7], the zone of inhibition at 2 µg/disc came out at 6 mm.
Regarding `CC[C@H]1OC(=O)[C@H](C)[C@@H](O[C@H]2C[C@@](C)(OC)[C@@H](O)[C@H](C)O2)[C@H](C)[C@@H](O[C@@H]2O[C@H](C)C[C@H](N(C)C)[C@H]2O)[C@](C)(O)C[C@@H](C)C(=O)[C@H](C)[C@@H](O)[C@]1(C)O` [ERYTHROMYCIN], the zone of inhibition at 15 µg/disc in assay [8] was 20 mm; in assay [9] it was 6 mm.
Take `O=C(Nc1nnc(-c2ccc(C(F)(F)F)cc2)o1)c1ccc(Cl)cc1`: the zone of inhibition at 50 µg/disc was determined as 6 mm in assay [10]; 6 mm in assay [11]; 9 mm in [12]; 11 mm in assay [13]; 6 mm in [14]; 9 mm in [15]. Further, the zone of inhibition at 50 µg/disc was determined as 6 mm in assay [16]; 16 mm in assay [17]; 13 mm in assay [18]; 14 mm in [19]; 6 mm in assay [20]; 6 mm in assay [21]. For the same molecule, the zone of inhibition at 50 µg/disc amounted to 6 mm in assay [22], 10 mm in assay [23], 6 mm in assay [24] and 9 mm in [25].
On to `CO[C@H]1/C=C/O[C@@]2(C)Oc3c(C)c(O)c4c(O)c(c(/C=N/N5CCN(C)CC5)c(O)c4c3C2=O)NC(=O)/C(C)=C\C=C\[C@H](C)[C@H](O)[C@@H](C)[C@@H](O)[C@@H](C)[C@H](OC(C)=O)[C@@H]1C` [RIFAMPIN], for which the zone of inhibition at 5 µg/disc in assay [26] amounted to 9 mm; in assay [27], 21 mm.
As to `CN[C@@H]1[C@H](O[C@H]2[C@H](O[C@H]3[C@H](O)[C@@H](O)[C@H](N=C(N)N)[C@@H](O)[C@@H]3N=C(N)N)O[C@@H](C)[C@]2(O)C=O)O[C@@H](CO)[C@H](O)[C@H]1O` [STREPTOMYCIN], the zone of inhibition at 300 µg/disc in [28] amounted to 16 mm; in [29] it was 22 mm.
